# Assay results taken from paper PMC2841013 (Biochemistry, 2010).
# “Also recorded” adds a separate entry of the source.
# B1: MEQ bZIP domain (protein)
# chain: KQKLERRRKRNRDAARRRRRKQTDYVDKLHEACEELQRANEHLRKEIRDLRTECTSLRVQLACH
# What was measured:
# CEBPA (C/EBPα) = details: cited from earlier work
# FOS = assay: Coiled-coil array vs FOS; type: binding, human; details: BZLF1 probe 1280 nM
# Summary of the method: (§1)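 Leucine-zipper regions of human bZIPs and viral proteins were expressed in E. coli RP3098, purified denaturing via Ni-NTA then reverse-phase HPLC, and printed on aldehyde glass slides. The fluorescently labelled BZLF1 zipper was probed at 1280 nM in phosphate buffer with GdnHCl. Each measurement averaged 8 background-corrected spots and was reported as Sarray or arrayscore, −log(F/Fmax), with F as intensity minus the probe's median signal.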
# CEBPA = assay: Coiled-coil array vs CEBPA; type: binding, human; details: BZLF1; leucine-zipper regions; probe 1280 nM
# Summary of the method: as §1
# JUN = assay: Coiled-coil array vs JUN; type: binding, human; details: BZLF1 probe 1280 nM
# BZLF1 = assay: Coiled-coil array, BZLF1 self-association; type: binding, Epstein-Barr virus; details: BZLF1 leucine zipper; probe 1280 nM
# [1] = test system: 33 representative human bZIPs; assay: Coiled-coil array, panel of human bZIPs; type: binding
# MAFB on MARE DNA = assay: Gel-shift with MAFB on MARE DNA; type: binding, human; details: MAFB 4 nM, HBZLZ 4, 40, 400, or 4000 nM
# MAFG on MARE DNA = assay: Gel-shift with MAFG on MARE DNA; type: binding, human; details: MAFG 4 nM, HBZLZ 4, 40, 400, or 4000 nM
# Q9DGW5 = details: other: circular dichroism
molecule,measurement,setting,value
"BZLF1: bZIP protein encoded by Epstein-Barr virus (LLQHYREVAAAKSSENDRLRLLLKQM; fluorescently labeled when used as solution probe on the arrays (dye and site not stated); left off: His tag (from the vector pDEST17, modified versions, and the Ni-NTA purification), end not stated,)",interaction with CEBPA,CEBPA (C/EBPα),interact with many viral and cellular proteins including the human bZIP CEBPA (C/EBPα)
same,interaction on array,FOS,not observed to interact on the arrays
same,interaction on array,CEBPA,this pairing was not observed in our array experiments
same,interaction on array,JUN,not observed to interact on the arrays
same,self-association on array,BZLF1,observed to self-associate strongly
same,interaction with human bZIPs on array,"[1]; BZLF1 leucine zipper, probe concentration 1280 nM, average of 8 spots",not to interact with any human bZIP peptides; also recorded: display almost exclusive homo-association
BZLF1CT: BZLF1 construct with the C-terminal extension (LLQHYREVAAAKSSENDRLRLLLKQMCPSLDVDSIIPRTPDVLHEDLLNF; fluorescently labeled when used as solution probe on the arrays (dye and site not stated)),interaction with human bZIPs on array,[1]; construct with the C-terminal extension,did not interact strongly with any human proteins
"HBZLZ: leucine-zipper-only version of HBZ (DGYTRQLEGEVESLEAERRKLLQEKEDLMGEVNYWQGRLEAMWLQ; fluorescently labeled when used as solution probe on the arrays (dye and site not stated); left off: His tag (from the vector pDEST17, modified versions, and the Ni-NTA purification), end not stated,)",amount of MAFB bound to DNA,MAFB on MARE DNA,"The amount of MAF protein bound to DNA was decreased, though a higher concentration of HBZLZ was required. No additional complex was detected"
same,amount of MAFG bound to DNA,MAFG on MARE DNA,"The amount of MAF protein bound to DNA was decreased, though a higher concentration of HBZLZ was required. No additional complex was detected"
B1,Tm (homo-association),Q9DGW5,for MEQ was 35.2 °C
